# Assay results from ChEMBL document CHEMBL3397031, “Synthesis and structure-activity relationships of pyridinyl-1H-1,2,3-triazolyldihydroisoxazoles as potent inhibitors of tubulin polymerization” (Eur J Med Chem, 2015).
# Activity calls are given as the source filed them. The calls are words filed in the database; no cut-off is given here.
# Assays:
# [1] = tested on: A549; experiment: Cytotoxicity against human A549 cells after 48 hrs by MTT assay; type: functional, cell-based; details: A549, 48 h
# Summary of the method: (§1)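 A549, HeLa and MCF7 cells were grown in DMEM with 10% FBS, and DU145 in MEM with non-essential amino acids, pyruvate, insulin and 10% FBS. Cells were plated 24 h before dosing, then exposed continuously for 48 h at 1, 10, 25 and 100 µM in triplicate wells. MTT was added for 60 min, dissolved in DMSO and read at 560 nm. IC50 was taken from dose-response curves against control, as mean ± SD of three independent experiments.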
# [2] = tested on: DU-145; experiment: Cytotoxicity against human DU145 cells after 48 hrs by MTT assay; type: functional, cell-based; details: DU-145, 48 h; summary of the method: as §1
# [3] = tested on: HeLa; experiment: Cytotoxicity against human HeLa cells after 48 hrs by MTT assay; type: functional, cell-based; summary of the method: as §1
# [4] = tested on: MCF7; experiment: Cytotoxicity against human MCF7 cells after 48 hrs by MTT assay; type: functional, cell-based; details: MCF7, 48 h; summary of the method: as §1
# [5] = biological target: Tubulin (Bos taurus) (UniProt Q6B856+Q862L2+Q862F3); details: at 10 µM
# [6] = biological target: Tubulin (Bos taurus, UniProt Q6B856+Q862L2+Q862F3); experiment: Inhibition of bovine brain tubulin polymerization measured for 1 hr by fluorescence assay
# [7] = tested on: HeLa; experiment: Cell cycle arrest in human HeLa cells assessed as accumulation at G2/M phase at 10 uM after 24 hrs by FACS analysis (reference value: 26.75%); type: functional
# [8] = tested on: HeLa; experiment: Cell cycle arrest in human HeLa cells assessed as disruption of microtubule organization at 10 uM after 24 hrs by DAPI staining-based immunohistochemistry relative to control; type: functional
# Summary of the method: (§2)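 HeLa cells were grown on coverslips and treated 24 h at 10 µM. They were fixed in 3.5% formaldehyde/PBS pH 7.4 for 10 min, permeabilized with 0.5% Triton X-100/0.05% Tween-20 and blocked in 2% BSA. Staining used anti-tubulin (1:200, 4 h, room temperature) then FITC anti-mouse (1:500, 1 h). Cells were mounted with DAPI and imaged by confocal microscopy.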
# [9] = tested on: HeLa; experiment: Cell cycle arrest in human HeLa cells assessed as planar arrangement of chromosomes with distinct microtubule organization centres at 10 uM after 24 hrs by DAPI staining-based immunohistochemistry relative to control; type: functional; summary of the method: as §2
# [10] = tested on: HeLa; experiment: Cell cycle arrest at G2/M phase in human HeLa cells assessed as increase in cyclin B1 expression at 10 uM after 24 hrs by immunoblot analysis relative to control; type: functional, cell-based
# [11] = tested on: HeLa; experiment: Cell cycle arrest at G2/M phase in human HeLa cells assessed as increase in soluble form of tubulin at 10 uM after 24 hrs by immunoblot analysis relative to control; type: functional, cell-based
# Summary of the method: (§3)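 HeLa cells seeded at 1×10^5 per well in complete growth medium and treated 24 h (test compounds 10 µM; nocodazole 2 µM as positive control; DMSO controls). Soluble tubulin was taken by 3 min permeabilization at 30 °C in PIPES-KOH pH 6.8/0.2% Triton X-100/glycerol buffer, and insoluble pellet fraction in Laemmli buffer. Equal volumes were run on SDS-10% PAGE and probed with mouse anti-α-tubulin, with HRP secondary and ECL detection.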
# [12] = tested on: HeLa; experiment: Cell cycle arrest at G2/M phase in human HeLa cells assessed as reduction in polymerized form of tubulin at 10 uM after 24 hrs by immunoblot analysis relative to control; type: functional, cell-based; summary of the method: as §3
SMILES,inhibition [5] [%],IC50 [6] [µM],IC50 [1] [µM],IC50 [2] [µM],IC50 [3] [µM],IC50 [4] [µM],Activity [7] [%],Activity [8],Activity [9],Activity [10],Activity [11],Activity [12]
COc1cc(C2=NOC(COCc3cn(Cc4cc(C)cnc4N4CCSCC4)nn3)C2)cc(OC)c1OC (centres undefined),38,,45.6,29.4,41,45.1,,,,,,
COc1cc(COCc2cn(Cc3cc(C)cnc3N3CCSCC3)nn2)cc(OC)c1OC,27,,71.5,48.6,61.8,82.1,,,,,,
COc1cc(C2=NOC(COCc3cn(Cc4cc(C)cnc4N4CCOCC4)nn3)C2)cc(OC)c1OC (centres undefined),27,,45.4,138,37.3,146,,,,,,
COc1cc(-c2cc(COCc3cn(Cc4cc(-c5ccccc5)cnc4N4CCSCC4)nn3)on2)cc(OC)c1OC,11,,52.6,210,175,213,,,,,,
COc1cc(COCc2cn(Cc3cc(-c4ccccc4)cnc3N3CCSCC3)nn2)cc(OC)c1OC,39,,45.2,48.9,31.5,59,,,,,,
COc1cc(COCc2cn(Cc3cc(C)cnc3N3CCOCC3)nn2)cc(OC)c1OC,45,,64.9,66.7,35.6,48.5,,,,,,
COc1cc(C2=NOC(COCc3cn(Cc4cc(-c5ccc(C)cc5)cnc4N4CCOCC4)nn3)C2)cc(OC)c1OC (centres undefined),27,,39.6,49.7,38.7,59.6,,,,,,
COc1cc(C2=NOC(COCc3cn(Cc4cc(-c5ccc(C)cc5)cnc4Cl)nn3)C2)cc(OC)c1OC (centres undefined),69,8.1,11.5,13.1,9.7,12.9,78.85,Active,Active,Active,Active,Active

# Continued, in another order:
inhibition [5] [%],IC50 [6] [µM],SMILES,IC50 [1] [µM],IC50 [2] [µM],IC50 [3] [µM],IC50 [4] [µM],Activity [7] [%],Activity [8],Activity [9],Activity [10],Activity [11],Activity [12]
50,,COc1cc(C2=NOC(COCc3cn(Cc4cc(-c5ccccc5)cnc4N4CCSCC4)nn3)C2)cc(OC)c1OC (centres undefined),31.5,34.5,29.2,45,,,,,,
72,6.8,COc1cc(C2=NOC(COCc3cn(Cc4cc(-c5ccccc5)cnc4Cl)nn3)C2)cc(OC)c1OC (centres undefined),8.6,11.4,7.3,14.6,87.79,Active,Active,Active,Active,Active
18,,COc1cc(COCc2cn(Cc3cc(-c4ccccc4)cnc3Cl)nn2)cc(OC)c1OC,62.6,45.5,41.9,86.7,,,,,,
46,,COc1cc(-c2cc(COCc3cn(Cc4cc(-c5ccc(F)cc5)cnc4Cl)nn3)on2)cc(OC)c1OC,40.6,31.9,37.3,76.4,,,,,,
22,,COc1cc(-c2cc(COCc3cn(Cc4cc(C)cnc4Cl)nn3)on2)cc(OC)c1OC,256,39.8,57.7,194,,,,,,
15,,COc1cc(-c2cc(COCc3cn(Cc4cc(-c5ccc(C)cc5)cnc4N4CCSCC4)nn3)on2)cc(OC)c1OC,61,94.3,52.6,64.8,,,,,,
35,,COc1cc(COCc2cn(Cc3cc(-c4ccc(C)cc4)cnc3Cl)nn2)cc(OC)c1OC,150,37,28.6,146,,,,,,
32,,COc1cc(-c2cc(COCc3cn(Cc4cc(C)cnc4N4CCSCC4)nn3)on2)cc(OC)c1OC,40,73.9,53.4,82.9,,,,,,
